Screening results deposited in PubChem BioAssay by several laboratories.
PTPN22 inh 2: inhibitors of human LYP (PTPN22) phosphatase. 96,000 compounds, 0.21% hits. AID 640. inhibition, % at 2 µM. recombinant LYP catalytic domain, DiFMUP fluorescence;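 active = inhibition at 2 µM at or above a set limit, the screen mean plus 3 SD, cut at about 24% in these data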;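 note: 0% = DMSO with enzyme and 100% = enzyme fully blocked by orthovanadate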
LYP act: increases human PTPN22 phosphatase activity; Q9Y2R2; recombinant LYP, DiFMUP fluorescence; 0 = plate median, 100 = signal doubled; activation, % at 2 µM; 96,000 compounds, 0.11% hits; AID 697;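 active = activation at 2 µM above a set limit, the mean plus 5 SD, cut at about 37% in these data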
PLAP activator: human PLAP activation. P05187. purified PLAP enzyme, luminescent substrate read-out; hits give high values. activation fold at 20 µM. 96,000 compounds, 1.2% hits. AID 696; in the data active = activation fold above about 2
Target sequence (P05187 whole entry, looked up): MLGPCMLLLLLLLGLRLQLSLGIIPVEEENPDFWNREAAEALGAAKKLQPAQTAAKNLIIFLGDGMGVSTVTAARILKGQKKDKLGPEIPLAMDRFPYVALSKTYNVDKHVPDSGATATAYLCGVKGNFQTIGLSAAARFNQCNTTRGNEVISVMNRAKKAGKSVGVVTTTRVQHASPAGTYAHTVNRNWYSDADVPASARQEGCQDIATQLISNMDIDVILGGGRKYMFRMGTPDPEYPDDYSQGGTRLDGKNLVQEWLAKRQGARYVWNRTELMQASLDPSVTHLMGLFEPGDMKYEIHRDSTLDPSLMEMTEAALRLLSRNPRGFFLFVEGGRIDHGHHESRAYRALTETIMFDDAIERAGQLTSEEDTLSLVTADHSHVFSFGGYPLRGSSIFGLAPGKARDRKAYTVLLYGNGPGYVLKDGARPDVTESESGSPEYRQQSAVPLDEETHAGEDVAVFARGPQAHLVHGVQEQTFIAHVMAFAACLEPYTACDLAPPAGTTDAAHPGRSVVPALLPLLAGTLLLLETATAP
PLK1 inh: blocks human PLK1 kinase activity | recombinant PLK1 kinase, TR-FRET peptide phosphorylation | AID 619 | 97,000 compounds, 0.53% hits | inhibition, % at 10 µM | P53350;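 active = inhibition of 50% or more in the single-concentration screen; inactive = inhibition below 50%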;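 note: 0% = DMSO max control and 100% = H-89 dihydrochloride min control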
HIV Rev-RRE inh: disrupts HIV-1 Rev binding to RRE RNA; Rev peptide-RRE RNA binding, FRET; inhibition, % at 8 µM; 97,000 compounds, 0.79% hits;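 active = inhibition above the screen-wide mean plus 3 SD, cut at about 35% in these data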;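 note: 0% = median DMSO wells and 100% = median Neomycin B control wells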
Target sequence (P05866 whole entry, looked up): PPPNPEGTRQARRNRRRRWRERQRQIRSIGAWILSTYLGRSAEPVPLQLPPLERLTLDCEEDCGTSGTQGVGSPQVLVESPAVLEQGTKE
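Probe or stimulus: fluorescein-Rev peptide as binding partner; assay system: Cy5-tagged RRE RNA duplex with fluorescein-tagged Rev peptide; timing: 5 min compound–RNA preincubation, then 15 min with peptide, 25 °C; medium: HEPES pH 7.5 buffer with KCl, MgCl2, NaCl and EDTA; signal: fluorescein-to-Cy5 FRET, 480 nm excitation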
Plk1 PBD FP: Plk1 (human) PBD binding inhibition; P53350; Plk1 PBD phosphopeptide binding, fluorescence polarization; inhibition, %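 (tested at about 20 µM)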; 97,000 compounds, 0.13% hits; in the data active = inhibition above about 34%, passing the limit was not always enough
Active calls of the source: *; . = not tested or not shown; [ ] = dose if it differs, or a comment. Only some compounds are listed: those with a hit (about 2.7% of all), similar ones and a draw of the others.

SMILES | PTPN22 inh 2 | LYP act | PLAP activator | PLK1 inh | HIV Rev-RRE inh | Plk1 PBD FP
CCc1cc(C(=O)NNC(=S)NCC2CCCO2)cs1 (stereo not given) | 6 | -3 | 2.2* | -5 | 5 | -3
CCOC(=O)/C(C#N)=C\c1ccc(CC)s1 | 10 | -7 | 0.9 | 0 | 6 | -30
COc1cccc(C(=O)N2CCN(C(=O)c3cccs3)CC2)c1OC | 4 | -5 | 1.2 | -14 | 8 | -11
CCOC(=O)N1CCC(N2CCN(S(=O)(=O)c3ccc(Cl)cc3)CC2)CC1 | -26 | 28 | 2* | -5 | 4 | 14
COc1ccc(C(=O)NNC(=S)NC2CCCCC2)cc1OC | 11 | -10 | 2.5* | -8 | 3 | -12
CCOC(=O)Cc1[nH]nc2c1C(C1C=CCCC1)C(C#N)=C(N)O2 (stereo not given) | -3 | 2 | 2.1* | -13 | -2 | 13
CCCC(C)C(=O)Nc1nnc(C)s1 (stereo not given) | 1 | -2 | 1 | -8 | 7 | -11
COc1ccc2c(c1)CC/C(=C\Nc1ccc3c(c1)OCO3)C2=O | 4 | -7 | 0.8 | 7 | 32 | -35
O=C(Cc1ccc(Cl)cc1)Nc1ccc(N2CCN(C(=O)c3ccco3)CC2)c(Cl)c1 | -17 | 16 | 2.4* | -9 | 2 | 4
O=C(Cn1ccc2ccccc2c1=O)N1CCN(Cc2ccc3c(c2)OCO3)CC1 | -5 | 2 | 1.1 | -6 | 4 | -5
COc1cccc(/C=N\NC(=O)C2C(=O)NCC2c2ccccc2)c1O (stereo not given) | 0 | 5 | 2.5* | -19 | 4 | -16
O=c1cc(-c2ccccc2F)oc2ccccc12 | 4 | -2 | . | -10 | 5 | -11
CC1(C)Cc2c(sc3c2C2=NCCN2C=N3)CO1 | -4 | 6 | 1.1 | 57* | 13 | 11
CCn1cc(Br)c(C(=O)Nc2ccc(Cl)cc2Cl)n1 | -7 | 7 | 0.9 | -6 | 11 | 18
CCOC(=O)c1c(-c2cccs2)csc1NC(=O)CNCCN1CCOCC1 | 1 | -4 | 2* | -6 | 7 | -50
CCNc1ccc(Br)cc(C(=O)/C=C/c2ccccc2Cl)c1=O | 14 | -15 | . | -2 | 77*[fluorescence artefact?] | -15
Cn1c(-c2c(N)n(CCCc3ccccc3)c3nc4ccccc4nc23)nc2ccccc21 | 1 | 1 | 1.5 | -19 | 45* | -9
CCOc1cc(S(=O)(=O)NC2CCCCC2)ccc1F | 5 | -2 | 0.7 | -2 | 13 | 4
CCCCCCCC(=O)NN1CCOCC1 | -10 | 14 | 1 | -8 | 2 | -19
CCN1CCN(C(=O)C2c3cc(OC)c(OC)cc3C(=O)N3CCc4ccccc4C23)CC1 (stereo not given) | -19 | 16 | 1.3 | -15 | -1 | 6
COc1ccc(-c2csc(NC(=O)c3cccc(S(=O)(=O)N4CCN(C)CC4)c3)n2)cc1 | -4 | 6 | 1 | -6 | 3 | -8
C=CCN1C(=O)CSc2ccc(C(=O)OCC)cc21 | -4 | 2 | 1 | -7 | 3 | 18
COCCCn1c(N)c(-c2nc3ccccc3n2C)c2nc3ccccc3nc21 | 9 | -8 | 2* | 0 | 58* | -12
CO/N=C\Cc1oc(=O)c(NC(=O)c2ccccc2)cc1C(=O)OC | 2 | -2 | 1.3 | 3 | 19 | -28
CCOC(=O)/C(C#N)=C\C=C1C=CN(C)C=C1 | -8 | 10 | 0.7 | -33 | 130*[fluorescence artefact?] | -133
SMILES | PTPN22 inh 2 | LYP act | PLAP activator | PLK1 inh | HIV Rev-RRE inh | Plk1 PBD FP
Cc1ccc(S(=O)(=O)c2c(N)n(Cc3ccco3)c3nc4ccccc4nc23)cc1 | -1 | -1 | 1.3 | -1 | 60* | -21
Cc1ccc(C2=NNC(C(O)C(O)C(O)C(O)CO)S2)cc1 (stereo not given) | -8 | 7 | 2* | -9 | 3 | -10
Cc1ccc(C)c2nc3sc(C(=O)N4CCCc5ccccc54)c(N)c3cc12 | 3 | 1 | 0.9 | -18 | 62* | -45
C1CCC(c2nn3c(-c4n[nH]c5c4CCC5)nnc3s2)CC1 | 3 | -6 | 2.3* | 1 | 15 | -19
COc1ccc(O)c(C(=O)c2cc(C#N)c(=O)n(CCN3CCOCC3)c2)c1 | -1 | -1 | 1 | 0 | 6 | 5
COC(=O)CSc1nc2ncccc2[nH]1 | 4 | -2 | 1.1 | 10 | 12 | 8
c1ccc(OCCSc2ncnc3nc[nH]c23)cc1 | -2 | -1 | . | 36 | 2 | -19
CCN(CC)c1nc(OCCNC(=O)Nc2ccccc2)nc(N(CC)CC)n1 | 11 | -9 | 2.1* | 0 | -3 | 10
CC(=O)c1ccc(NC(=O)CSc2nnc(Cc3cccn3C)n2-c2ccc(F)cc2)cc1 | -2 | -1 | 1.7 | -5 | -3 | 4
CCCCCn1c(CN(C)Cc2ccccc2)nc2c1c(=O)n(C)c(=O)n2C | -13 | 15 | 2* | -12 | -2 | 3
Cc1c2cc(O)c(=O)cc-2oc2cc(O)c(O)cc12 | 94* | -94 | 0.6 | 36 | 140*[fluorescence artefact?] | 130*
Nc1cc(N)c(OCC(F)(F)F)cc1OCC(F)(F)F | 0 | -1 | 1.2 | -16 | 68* | -10
CCCCOc1ccccc1C1C(C(=O)OC)=CN(CC)C=C1C(=O)OC | -6 | 5 | 1.6 | 0 | -6 | 17
CC(C)(C)c1ccc(OCCNC(=O)c2ncn[nH]2)cc1 | 6 | -5 | 2.7* | -2 | -2 | -16
Cc1ccc(C(=O)NCCn2cc(SCC(=O)Nc3cc(C)on3)c3ccccc32)cc1 | . | . | 0.7 | 62* | 6 | -3
Cn1cc(C(=O)c2ccc(Cl)cc2Cl)cc1C(=O)N/N=C(\N)COc1cccc(C(F)(F)F)c1 | 4 | -4 | 2* | -13 | 7 | -1
CC(=O)N1CCc2cc(C(=O)CN3CCN(c4cccc(Cl)c4)CC3)ccc21 | -2 | -1 | 1.4 | -8 | 1 | -13
c1ccc2[nH]c(CSc3nnc(-c4ccncc4)o3)nc2c1 | . | . | 2.2* | . | . | .
COc1ccc(C(=O)c2coc3ccc(O)c(CN4CCOCC4)c23)cc1 | -6 | 3 | . | -10 | 8 | 6
Cc1ccc2oc3nc(C)c(C(=O)Nc4cccc(C(F)(F)F)c4)cc3c(=O)c2c1 | 31* | -28 | 0.8 | -62 | 18 | -37
COC(=O)c1ccccc1S(=O)(=O)N1CCC(c2nc3ccccc3o2)CC1 | -1 | -3 | 1.4 | 1 | 8 | -8
CCCNS(=O)(=O)c1ccc(NC(=O)c2cccnc2)cc1 | -2 | 0 | 0.8 | -1 | 9 | -18
CCCN1Cc2cccc(C(=O)Nc3cc(OC)cc(OC)c3)c2C1=O | -7 | 7 | 1 | 8 | -3 | -30
Cc1cccc(N(C(=O)Nc2ccccc2)C2=NCC(C)S2)c1 (stereo not given) | . | . | 1.4 | 67* | 7 | -11
O=C(Nc1nc2nc(-c3ccccc3)cc(-c3ccccc3)n2n1)c1ccco1 | -8 | 7 | 1.3 | -7 | 8 | 3
